High-throughput results as filed in PubChem.
The list is not random: actives were taken first. Their share in the collection is about 1.2%.
FN deposit inh – fibronectin deposition inhibition | AID 743247 | AH1F fibroblasts, Alexa488-fibronectin deposition fluorescence, overnight | actives 0.086% (n = 350,000) | inhibition, % at 12.6 µM;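 active means mean inhibition across replicates of 30% or more, regardless of how many single replicates reach that level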
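Material: AH1F fibroblast monolayer depositing Alexa488-labelled fibronectin into matrix | Input: 10000 AH1F cells/well | Medium: DMEM plus 2% serum, read in PBS | Reagent: Alexa488-fibronectin, 24 nM final in well | Compound dosing: One dose per compound, pinned | Schedule: 1 h adhesion, overnight exposure | Measured by: Fluorescence at 485 nm excitation, 525 nm emission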
APOBEC3A inh – inhibitors of human APOBEC3A DNA deaminase | P31941 | recombinant A3A, FAM/TAMRA ssDNA deamination fluorescence | inhibition, % at 20 µM | actives 0.41% (n = 330,000);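 active means at least 40% inhibition at 20 µM here, with at most 30% in a related deaminase screen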
ABHD5-PLIN5 inh – inhibitors of human ABHD5-perilipin-5 interaction. Q00G26+Q8WTS1. Split G. princeps luciferase complementation, luminescence, 4 h. inhibition, % at 4 µM. actives 0.78% (n = 360,000). AID 602281;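 active means inhibition above the mean inhibition across every tested compound plus 3 SD, cut at about 22% in these data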
A3G deaminase – inhibitors of human APOBEC3G DNA deaminase. inhibition, % at 20 µM. recombinant A3G, ssDNA deamination FAM/TAMRA fluorescence. Q9HC16. actives 0.28% (n = 330,000);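 active means inhibition of at least 40% at 20 µM, with no more than 30% in the related APOBEC3A deaminase screen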
Target sequence (Q9HC16 whole entry, looked up): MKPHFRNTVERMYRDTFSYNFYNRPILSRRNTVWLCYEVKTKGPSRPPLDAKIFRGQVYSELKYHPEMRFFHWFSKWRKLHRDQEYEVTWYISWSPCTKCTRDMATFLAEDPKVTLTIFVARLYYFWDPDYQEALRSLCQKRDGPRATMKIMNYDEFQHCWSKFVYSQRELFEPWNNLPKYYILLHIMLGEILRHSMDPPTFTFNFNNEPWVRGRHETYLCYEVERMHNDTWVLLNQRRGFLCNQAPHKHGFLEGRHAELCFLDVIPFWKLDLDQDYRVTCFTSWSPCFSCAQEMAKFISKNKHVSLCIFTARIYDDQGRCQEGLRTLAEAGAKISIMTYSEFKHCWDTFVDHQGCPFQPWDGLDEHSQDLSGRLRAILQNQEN
APOBEC3G confirm – confirmation of human APOBEC3G DNA deaminase inhibitors. shares compounds with A3G deaminase. recombinant A3G ssDNA deaminase, UDG/FAM-TAMRA fluorescence. inhibition, % at 20 µM. actives 72% (n = 890). AID 493152;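 active means inhibition reaching a set limit in any replicate at 20 µM, the limit being 80% of the first screen's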
UDG ctr A3G – inhibits E. coli UDG, flagging false APOBEC3G inhibitors; shares compounds with A3G deaminase; UDG counterscreen, FAM/TAMRA oligo fluorescence; inhibition, % at 20 µM; 710 tested, under 10 active;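 active means compounds giving 40% or more inhibition at 20 µM in any one of the three replicates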;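 further: inhibitors lower the FAM signal released by uracil excision and alkaline cleavage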
Target sequence (P12295 whole entry, looked up): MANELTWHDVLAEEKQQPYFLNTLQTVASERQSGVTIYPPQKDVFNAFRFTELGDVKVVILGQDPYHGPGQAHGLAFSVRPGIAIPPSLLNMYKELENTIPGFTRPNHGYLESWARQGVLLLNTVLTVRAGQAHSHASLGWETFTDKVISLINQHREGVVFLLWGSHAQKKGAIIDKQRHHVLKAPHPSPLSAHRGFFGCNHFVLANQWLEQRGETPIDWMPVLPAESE
Numbers stand for hits.

How did Cn1c(-c2cc(Br)ccc2O)n[nH]c1=S do in these assays?
APOBEC3A inh: inactive; ABHD5-PLIN5 inh: inactive; A3G deaminase: 48.4; APOBEC3G confirm: 83.2; UDG ctr A3G: inactive

How did Cc1[nH]c(=O)[nH]c(=S)c1C(=O)Nc1ccc(Cl)c(Cl)c1 do in these assays?
FN deposit inh: inactive; APOBEC3A inh: inactive; ABHD5-PLIN5 inh: inactive; A3G deaminase: 60.0; APOBEC3G confirm: 74.4; UDG ctr A3G: inactive

What do the screens show for `Cc1ccc(OC(=O)c2sc(Cl)nc2C)cc1C`?
FN deposit inh: inactive; APOBEC3A inh: inactive; ABHD5-PLIN5 inh: inactive; A3G deaminase: 54.3; APOBEC3G confirm: inactive; UDG ctr A3G: inactive

Results for CS(=O)(=O)C1=NN2C(=N)/C(=C\c3ccc(OC(=O)c4ccco4)cc3)C(=O)N=C2S1 ?
FN deposit inh: inactive; APOBEC3A inh: inactive; ABHD5-PLIN5 inh: inactive; A3G deaminase: 62.1; APOBEC3G confirm: inactive; UDG ctr A3G: inactive

Results for CNC[C@H]1OCc2ccccc2-c2c(n(C)c3ccccc23)C(=O)N([C@@H](C)CO)C[C@H]1C ?
FN deposit inh: inactive

What do the screens show for `CCc1cc(-c2n[nH]c(=S)n2Cc2ccccc2)cs1`?
FN deposit inh: inactive; APOBEC3A inh: inactive; ABHD5-PLIN5 inh: inactive; A3G deaminase: inactive

Results for Cc1noc(C)c1NC(=O)N(C)C[C@H]1Oc2c(NS(=O)(=O)c3cn(C)cn3)cccc2C(=O)N([C@H](C)CO)C[C@H]1C ?
FN deposit inh: inactive

How did CC(=O)NC(=S)NNC(=O)C(c1ccccc1)c1ccccc1 do in these assays?
FN deposit inh: inactive; APOBEC3A inh: inactive; ABHD5-PLIN5 inh: inactive; A3G deaminase: 46.1; APOBEC3G confirm: 41.3; UDG ctr A3G: inactive

How did CCOc1ccc(Cc2n[nH]c(=S)n2N)cc1 do in these assays?
FN deposit inh: inactive; APOBEC3A inh: inactive; ABHD5-PLIN5 inh: inactive; A3G deaminase: inactive

What do the screens show for `CC1CCN(C(=S)c2ccccc2O)CC1`?
FN deposit inh: inactive; APOBEC3A inh: inactive; ABHD5-PLIN5 inh: inactive; A3G deaminase: 49; APOBEC3G confirm: 42; UDG ctr A3G: inactive

What do the screens show for `N#C[C@H]1[C@@H](c2ccccc2C2=CCCCC2)[C@@H](CO)N1C(=O)Nc1ccccc1F`?
FN deposit inh: inactive

What do the screens show for `CCCNC(=O)Nc1ccc2c(c1)C(=O)N(C)C[C@H](OC)[C@@H](C)CN(CC1CCCC1)[C@H](C)CO2`?
FN deposit inh: inactive

What do the screens show for `COc1ccccc1NS(=O)(=O)c1cc(NC(=O)C2CCC2)ccc1N1CCCCC1`?
FN deposit inh: inactive; APOBEC3A inh: inactive; ABHD5-PLIN5 inh: inactive; A3G deaminase: 48.9; APOBEC3G confirm: 76.8; UDG ctr A3G: inactive

Results for O=C(C[C@@H]1CC[C@H]2[C@@H](COC[C@@H](O)CN2CC2CCOCC2)O1)NCC1CCCCC1 ?
FN deposit inh: inactive

How did O=C(NC1CCCCC1)[C@H]1[C@H](CO)[C@H]2Cn3c(cccc3=O)[C@H]2N1CC1CCCC1 do in these assays?
FN deposit inh: inactive

What do the screens show for `Cc1ccc(O)c(NC(=S)NC(=O)/C=C/c2ccco2)c1`?
FN deposit inh: inactive; APOBEC3A inh: inactive; ABHD5-PLIN5 inh: inactive; A3G deaminase: inactive

Results for Cc1ccc(C(=O)Nc2ccc3c(c2)OCCO3)c(Cl)c1 ?
FN deposit inh: inactive; APOBEC3A inh: inactive; ABHD5-PLIN5 inh: inactive; A3G deaminase: inactive

What do the screens show for `S=c1[nH]nc(-c2cc(-c3ccccc3)n[nH]2)n1/N=C/c1ccc(Cl)c(Cl)c1`?
FN deposit inh: inactive; APOBEC3A inh: inactive; ABHD5-PLIN5 inh: inactive; A3G deaminase: inactive

How did CCCCN1C(=N)N([C@@H](CCC)CN2CCC[C@H]2CN2C(N)=NC[C@@H]2Cc2ccccc2)C[C@H]1Cc1ccccc1 do in these assays?
FN deposit inh: inactive; APOBEC3A inh: inactive; ABHD5-PLIN5 inh: inactive; A3G deaminase: inactive

Results for COc1ccc(Cc2n[nH]c(=S)n2C)cc1Br ?
FN deposit inh: inactive; APOBEC3A inh: inactive; ABHD5-PLIN5 inh: inactive; A3G deaminase: 42.1; APOBEC3G confirm: 54.4; UDG ctr A3G: inactive

How did O=C(C1CCCC1)N1CC2(C1)[C@H](c1ccccc1)[C@@H](CO)N2CC1CC1 do in these assays?
FN deposit inh: inactive

How did CN(Cc1cc(Cl)cc(Cl)c1)CC(C(=O)c1ccccc1)c1ccccc1 (configuration not stated) do in these assays?
FN deposit inh: inactive; ABHD5-PLIN5 inh: inactive

What do the screens show for `CO[C@@H]1CN(C)C(=O)c2ccc(NC(C)=O)cc2OC[C@H](C)N(CC2CC2)C[C@H]1C`?
FN deposit inh: inactive

Results for COc1ccc(NC(=S)c2ccc3ccccc3n2)cc1 ?
APOBEC3A inh: inactive; ABHD5-PLIN5 inh: inactive; A3G deaminase: 62; APOBEC3G confirm: 62; UDG ctr A3G: inactive

What do the screens show for `CCN(CC)S(=O)(=O)c1cccc(-c2csc(C)n2)c1`?
FN deposit inh: inactive; APOBEC3A inh: inactive; ABHD5-PLIN5 inh: inactive; A3G deaminase: inactive

Results for COC(=O)CCC(=O)Nc1sc(Cc2ccccc2)c(C)c1C(N)=O ?
APOBEC3A inh: inactive; ABHD5-PLIN5 inh: inactive; A3G deaminase: 44.5; APOBEC3G confirm: 57.0; UDG ctr A3G: inactive

How did C=C(C)Cn1c(-c2cccs2)n[nH]c1=S do in these assays?
FN deposit inh: inactive; APOBEC3A inh: inactive; ABHD5-PLIN5 inh: inactive; A3G deaminase: 55.3; APOBEC3G confirm: 55.1; UDG ctr A3G: inactive

How did CN=c1nc(-c2ccccc2)n(-c2ccccc2)s1 do in these assays?
FN deposit inh: inactive; APOBEC3A inh: inactive; ABHD5-PLIN5 inh: inactive; A3G deaminase: 79.5; APOBEC3G confirm: 95.5; UDG ctr A3G: inactive

What do the screens show for `COc1ccc(OC)c(C2CC(=O)N3CN(c4cccc(Cl)c4C)CSC3=C2C#N)c1` (configuration not stated)?
FN deposit inh: inactive; APOBEC3A inh: inactive; ABHD5-PLIN5 inh: inactive; A3G deaminase: inactive

What do the screens show for `CC(C)C#Cc1cnc2c(c1)C(=O)N([C@H](C)CO)C[C@H](C)[C@H](CN(C)C(=O)Cc1ccccn1)O2`?
FN deposit inh: inactive

Results for NC(=S)N=Nc1ccc(NN=C(N)N)cc1 ?
FN deposit inh: inactive; APOBEC3A inh: inactive; ABHD5-PLIN5 inh: inactive; A3G deaminase: 45.4; APOBEC3G confirm: 46.3

Results for C[C@H]1CCCCO[C@H](CN(C)C(=O)NC2CCCCC2)[C@@H](C)CN([C@@H](C)CO)C(=O)c2cc(NS(=O)(=O)c3ccc(Cl)cc3)ccc2O1 ?
FN deposit inh: inactive

What do the screens show for `CCn1ncc(/C=N\NC(=O)c2ccc3c(c2)c(C)c(C)n3Cc2ccccc2)c1C`?
FN deposit inh: inactive; APOBEC3A inh: inactive; ABHD5-PLIN5 inh: inactive; A3G deaminase: 70.4; APOBEC3G confirm: inactive; UDG ctr A3G: inactive

What do the screens show for `S=c1[nH]nc(-c2ccccn2)n1/N=C/c1ccc(Cl)c(Cl)c1`?
FN deposit inh: inactive; APOBEC3A inh: inactive; ABHD5-PLIN5 inh: inactive; A3G deaminase: 46; APOBEC3G confirm: 45; UDG ctr A3G: inactive
